Assay results published in ChEMBL document CHEMBL1151445, “Molecular epidemiology and mechanisms of carbapenem resistance in Pseudomonas aeruginosa isolates from Spanish hospitals” (2007).
Values after ≈ are worked out from the molar mass of the structure shown.

Columns and labels:
[1] = tested on: Pseudomonas aeruginosa; assay: Antimicrobial activity against Pseudomonas aeruginosa PAO1 harboring pV2GY3 with blaVIM-2 and aac(6)'-32 by E-test; assay type: functional
How it was run: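 Plasmid DNA from clinical strain GY3 was electroporated into PAO1. Transformants were selected on Luria-Bertani agar with 8 μg imipenem/ml and checked with MBL Etest strips and PCR for the MBL gene. MICs for the transformant were determined by Etest.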

[2] = tested on: Pseudomonas aeruginosa; assay: Antimicrobial activity against Pseudomonas aeruginosa PAO1 by E-test; assay type: functional
[3] = tested on: Pseudomonas aeruginosa; assay: Antimicrobial activity against Pseudomonas aeruginosa GY3 producing blaVIM-2 by E-test; assay type: functional
[4] = tested on: Escherichia coli; assay: Antimicrobial activity against Escherichia coli XL1-Blue harboring pGTAAC-32 with cloned aac(6)'-32 by E-test
[5] = tested on: Pseudomonas aeruginosa; assay: Antimicrobial activity against carbapenem-resistant Pseudomonas aeruginosa clinical isolate assessed as resistant isolates; assay type: functional
[6] = tested on: Escherichia coli; assay: Antimicrobial activity against Escherichia coli XL1-Blue by E-test; assay type: functional
[7] = tested on: Pseudomonas aeruginosa; assay: Antimicrobial activity against carbapenem-susceptible Pseudomonas aeruginosa clinical isolate assessed as resistant isolates; assay type: functional
[8] = tested on: Pseudomonas aeruginosa; assay: Antimicrobial activity against carbapenem-resistant Pseudomonas aeruginosa clinical isolate
[9] = tested on: Pseudomonas aeruginosa; assay: Antimicrobial activity against carbapenem-resistant Pseudomonas aeruginosa clinical isolate; assay type: functional

| Compound | MIC [1] | MIC [2] | MIC [3] | MIC [4] | Activity [5] | MIC [6] | Activity [7] | MIC [8] | MIC [9] |
| --- | --- | --- | --- | --- | --- | --- | --- | --- | --- |
| CO/N=C(\C(=O)N[C@@H]1C(=O)N2C(C(=O)[O-])=C(C[N+]3(C)CCCC3)CS[C@H]12)c1csc(N)n1 | 16 µg/mL (≈ 33.3 µM) | 1.5 µg/mL (≈ 3.12 µM) | 16 µg/mL (≈ 33.3 µM) |  |  |  |  |  |  |
| NCC[C@H](O)C(=O)N[C@@H]1C[C@H](N)[C@@H](O[C@H]2O[C@H](CN)[C@@H](O)[C@H](O)[C@H]2O)[C@H](O)[C@H]1O[C@H]1O[C@H](CO)[C@@H](O)[C@H](N)[C@H]1O [AMIKACIN] | 48 µg/mL (≈ 82 µM) | 3 µg/mL (≈ 5.12 µM) | 64 µg/mL (≈ 109 µM) | 1.5 µg/mL (≈ 2.56 µM) | 19% | 0.75 µg/mL (≈ 1.28 µM) | 9% |  |  |
| C[C@H]1[C@H](NC(=O)/C(=N\OC(C)(C)C(=O)O)c2csc(N)n2)C(=O)N1S(=O)(=O)O [AZTREONAM] | 2 µg/mL (≈ 4.59 µM) |  | 2 µg/mL (≈ 4.59 µM) |  |  |  |  |  |  |
| CC(C)(O/N=C(\C(=O)N[C@@H]1C(=O)N2C(C(=O)[O-])=C(C[n+]3ccccc3)CS[C@H]12)c1csc(N)n1)C(=O)O [CEFTAZIDIME] | 24 µg/mL (≈ 43.9 µM) | 1.5 µg/mL (≈ 2.74 µM) | 16 µg/mL (≈ 29.3 µM) |  | 46% |  | 11% |  |  |
| O=C(O)c1cn(C2CC2)c2cc(N3CCNCC3)c(F)cc2c1=O [CIPROFLOXACIN] |  |  | > 32 µg/mL |  |  |  |  |  |  |
| C[C@@H](O)[C@H]1C(=O)N2C(C(=O)O)=C(SCCNC=N)C[C@H]12 [IMIPENEM ANHYDROUS] | > 32 µg/mL | 2 µg/mL (≈ 6.68 µM) | > 32 µg/mL |  | 95% |  |  |  |  |
| C[C@@H](O)[C@H]1C(=O)N2C(C(=O)O)=C(S[C@@H]3CN[C@H](C(=O)N(C)C)C3)[C@H](C)[C@H]12 [MEROPENEM] | 16 µg/mL (≈ 41.7 µM) | 0.38 µg/mL (≈ 0.991 µM) | 16 µg/mL (≈ 41.7 µM) |  | 68% |  |  | 8 µg/mL (≈ 20.9 µM) | 8 µg/mL (≈ 20.9 µM) |
| CC1COc2c(N3CCN(C)CC3)c(F)cc3c(=O)c(C(=O)O)cn1c23 (stereo not drawn) [OFLOXACIN] |  |  |  |  | 68% |  | 32% |  |  |
| CCN1CCN(C(=O)N[C@@H](C(=O)N[C@@H]2C(=O)N3[C@@H]2SC(C)(C)[C@@H]3C(=O)O)c2ccccc2)C(=O)C1=O [PIPERACILLIN] | 16 µg/mL (≈ 30.9 µM) | 2 µg/mL (≈ 3.86 µM) | 16 µg/mL (≈ 30.9 µM) |  | 28% |  | 9% |  |  |
| CC1(C)S[C@@H]2[C@H](NC(=O)[C@H](C(=O)O)c3ccsc3)C(=O)N2[C@H]1C(=O)O [TICARCILLIN] | > 256 µg/mL | 12 µg/mL (≈ 31.2 µM) | > 256 µg/mL |  | 34% |  | 11% |  |  |
| NC[C@H]1O[C@H](O[C@H]2[C@H](O)[C@@H](O[C@H]3O[C@H](CO)[C@@H](O)[C@H](N)[C@H]3O)[C@H](N)C[C@@H]2N)[C@H](N)C[C@@H]1O [TOBRAMYCIN] | 64 µg/mL (≈ 137 µM) | 0.75 µg/mL (≈ 1.6 µM) | > 256 µg/mL | 6 µg/mL (≈ 12.8 µM) | 44% | 0.38 µg/mL (≈ 0.813 µM) | 9% |  |  |
| GENTAMICIN | 16 µg/mL | 2 µg/mL | 32 µg/mL |  | 59% | 0.19 µg/mL | 26% |  |  |
